The results in this text go back to the array DNA melting data of Ke et al. (doi:10.1101/2024.01.08.574731).

Data set [1] can be described thus: melting temperature; fluorescence melt of hairpins on a sequencing array, two-state fit, raised by 9.35 °C to match UV melts. Conditions: sodium 0.088 M. The procedure, abridged: (§1)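 Folding enthalpy and melting temperature come from bootstrapped two-state fits to Cy3 fluorescence of library hairpins carrying annealed Cy3 and quencher oligos on a sequenced MiSeq flow cell. Imaging was done in 50 mM Na-HEPES pH 8.0, 25 mM NaCl, stepping by 2.5 °C up to 60 °C, and signals were normalised to pre-quench Cy3 and to control constructs. Results of four replicates were combined by inverse variance, and fitted temperatures were raised by 9.35 °C to match UV melts.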

Data set [2] in a line: folding enthalpy; higher = less favourable; fluorescence melt of hairpins on a sequencing array, two-state fit. As to conditions: sodium 0.088 M. Put shortly:
as §1

As for GTGCTGGGAAACCAGTAC ((.((((....)))).)), in data set [1], the Tm amounted to 51.7 °C. The folding enthalpy in data set [2] was -39.6 kcal/mol.

Regarding GTGCTTACGAAAGTACAC (((..(((....)))))), the Tm in data set [1] worked out at 34 °C. Besides, in data set [2], the folding enthalpy was -9.43 kcal/mol.

For GTGCTTGGAAACAAGTAC ((.((((....)))).)), the Tm in data set [1] was 49.2 °C. For the same sequence, the folding enthalpy in data set [2] is -32.3 kcal/mol.

With GTGGAAACGAAAGTTCAC (((..(((....)))))), in data set [1], the Tm stood at 33.7 °C. Also, in data set [2], the folding enthalpy is -19.5 kcal/mol.

With GTGGAACGAAAGTTGCAC (((.(((....))).))), the Tm in data set [1] is 56.5 °C. The folding enthalpy in data set [2] is -40.3 kcal/mol.

As to GTGGAAGCGAAAGCTCAC (((..(((....)))))), the Tm in data set [1] was found to be 44.3 °C. Moreover, the folding enthalpy in data set [2] is -18.8 kcal/mol.

As to GTGGAAGGAAACTTCTAC ((.((((....)))).)), the Tm in data set [1] was 39.3 °C. For the same sequence, the folding enthalpy in data set [2] is -27.8 kcal/mol.

In the case of GTGGACGAAAGTCACCAC ((((((....)))..))), the Tm in data set [1] came out at 38 °C. The folding enthalpy in data set [2] was -16.4 kcal/mol.

For GTGGACGAAAGTCCCCAC ((((((....)))..))), the Tm in data set [1] was 37.2 °C. Further, the folding enthalpy in data set [2] is -8.05 kcal/mol.

For GTGGACGAAAGTCGCAC ((((((....))).))), in data set [1], the Tm is 50.4 °C. The folding enthalpy in data set [2] is -15.5 kcal/mol.

For the sequence GTGGACGAAAGTCTGCAC ((((((....)))..))), in data set [1], the Tm stood at 40.6 °C. Further, the folding enthalpy in data set [2] is -15.7 kcal/mol.

As to GTGGACGGAAACACCCAC ((((..(....)..)))), the Tm in data set [1] came to 30.4 °C. For the same sequence, the folding enthalpy in data set [2] is -12.2 kcal/mol.

As to GTGGAGCCGAAAGGCCAC (((..(((....)))))), the Tm in data set [1] turned out to be 50.5 °C. The folding enthalpy in data set [2] was -13.7 kcal/mol.

As for GTGGCACCGAAAGGTCAC (((..(((....)))))), the Tm in data set [1] was 42.6 °C. The folding enthalpy in data set [2] was -14.9 kcal/mol.

Take GTGGCAGGAAACTGTCAC (((.(((....))).))): the Tm in data set [1] is 54.3 °C. Further, the folding enthalpy in data set [2] was -41 kcal/mol.

Turning to GTGGCCGAAAGGCAGCAC ((((((....)))..))), in data set [1], the Tm is 46.3 °C. In data set [2], the folding enthalpy was -14.1 kcal/mol.

In the case of GTGGCCTCGAAAGAGCAC (((..(((....)))))), the Tm in data set [1] was found to be 37.4 °C. Further, the folding enthalpy in data set [2] is -14.7 kcal/mol.

As to GTGGCGGGAAACCGCTAC ((.((((....)))).)), the Tm in data set [1] stood at 58.3 °C. In addition, the folding enthalpy in data set [2] is -19.3 kcal/mol.

On to GTGGCTCCGAAAGGACAC (((..(((....)))))), for which, in data set [1], the Tm worked out at 47.8 °C. Further, the folding enthalpy in data set [2] is -14.6 kcal/mol.

With GTGGCTGCGAAAGCACAC (((..(((....)))))), the Tm in data set [1] came to 47.8 °C. Moreover, the folding enthalpy in data set [2] is -11.5 kcal/mol.

Consider GTGGGAACGAAAGTTCAC (((..(((....)))))), for which the Tm in data set [1] was determined as 54.9 °C. Besides, in data set [2], the folding enthalpy was -34.3 kcal/mol.

Take GTGGGAGGAAACTCCTAC ((.((((....)))).)): the Tm in data set [1] worked out at 46.8 °C. In addition, the folding enthalpy in data set [2] is -25.1 kcal/mol.

As for GTGGGAGGAAACTCCTGC (..((((....))))..), the Tm in data set [1] worked out at 37.8 °C. In data set [2], the folding enthalpy is -17.4 kcal/mol.

Turning to GTGGGAGGAAACTTCCAC ((((.((....)).)))), in data set [1], the Tm stood at 49.2 °C. In addition, the folding enthalpy in data set [2] is -41.1 kcal/mol.

In the case of GTGGGCGAAAGCCCGCAC ((((((....)))..))), the Tm in data set [1] is 58.6 °C. The folding enthalpy in data set [2] is -10.2 kcal/mol.

Turning to GTGGGCGAAAGCCGCAC ((((((....))).))), the Tm in data set [1] was found to be 55.4 °C. Moreover, the folding enthalpy in data set [2] was -13.8 kcal/mol.

On to GTGGGCGGAAACGCCTAC ((.((((....)))).)), for which the Tm in data set [1] came to 56.5 °C. Besides, in data set [2], the folding enthalpy was -16.3 kcal/mol.

With GTGGGCGGAAACGCTCAC (((.(((....))).))), in data set [1], the Tm worked out at 59.6 °C. The folding enthalpy in data set [2] is -34.3 kcal/mol.

Regarding GTGGGCGGAAACGCTCGC (.(.(((....))).).), the Tm in data set [1] was found to be 49.9 °C. Besides, the folding enthalpy in data set [2] was -21.3 kcal/mol.

In the case of GTGGGGCGAAAGCCCAC (((.(((....)))))), the Tm in data set [1] turned out to be 62.6 °C. Further, the folding enthalpy in data set [2] is -12.8 kcal/mol.

For the sequence GTGGGGCGAAAGCCTCAC (((.(((....))).))), the Tm in data set [1] is 67.6 °C. Further, in data set [2], the folding enthalpy was -30.2 kcal/mol.

On to GTGGGGGGAAACCCTCAC (((.(((....))).))), for which, in data set [1], the Tm worked out at 52.6 °C. Besides, the folding enthalpy in data set [2] is -30.3 kcal/mol.

As to GTGGGGTCGAAAGACCAC (((..(((....)))))), in data set [1], the Tm was 63.1 °C. For the same sequence, in data set [2], the folding enthalpy is -19.2 kcal/mol.

As for GTGGTAGAAATACCAC ((((((....)))))), the Tm in data set [1] was found to be 53.6 °C. In addition, the folding enthalpy in data set [2] is -36.1 kcal/mol.

On to GTGGTAGGAAACCACCAC (((((.(....).))))), for which the Tm in data set [1] is 49.4 °C. Further, the folding enthalpy in data set [2] was -22.5 kcal/mol.

For GTGGTAGGAAACTACCAC (((((((....))))))), in data set [1], the Tm is 61.2 °C. Moreover, in data set [2], the folding enthalpy is -54.9 kcal/mol.

Consider GTGGTAGGAAACTACCGC (.(((((....))))).), for which the Tm in data set [1] was determined as 52.5 °C. Besides, the folding enthalpy in data set [2] is -32.5 kcal/mol.

Turning to GTGGTAGGAAACTACTAC ((.((((....)))).)), in data set [1], the Tm was found to be 41.8 °C. For the same sequence, the folding enthalpy in data set [2] was -32.2 kcal/mol.

For GTGGTAGGAAACTATCGC (.(.(((....))).).), the Tm in data set [1] came out at 31.1 °C. For the same sequence, in data set [2], the folding enthalpy was -18.1 kcal/mol.

For GTGGTAGGAAACTGCCAC ((((.((....)).)))), in data set [1], the Tm worked out at 54.1 °C. Moreover, in data set [2], the folding enthalpy is -50 kcal/mol.

For GTGGTATCGAAAGATCAC (((..(((....)))))), the Tm in data set [1] is 33.3 °C. Besides, the folding enthalpy in data set [2] is -23.8 kcal/mol.

Regarding GTGGTCCCGAAAGGGCAC (((..(((....)))))), in data set [1], the Tm was found to be 42.5 °C. For the same sequence, the folding enthalpy in data set [2] is -14.8 kcal/mol.

As for GTGGTCGAAAGACACAC ((((((....))).))), the Tm in data set [1] came to 50.3 °C. The folding enthalpy in data set [2] is -26.6 kcal/mol.

Consider GTGGTCGAAAGACTCCAC ((((((....)))..))), for which, in data set [1], the Tm was found to be 38.9 °C. The folding enthalpy in data set [2] is -13.7 kcal/mol.

In the case of GTGGTCGGAAACGGCCAC ((((.((....)).)))), the Tm in data set [1] was found to be 63.5 °C. In addition, the folding enthalpy in data set [2] is -33.7 kcal/mol.

As to GTGGTGCGAAAGCAACAC (((.(((....))).))), the Tm in data set [1] turned out to be 68.9 °C. Moreover, in data set [2], the folding enthalpy is -28.8 kcal/mol.

With GTGGTGCGAAAGCACAC (((.(((....)))))), the Tm in data set [1] amounted to 53.8 °C. Further, the folding enthalpy in data set [2] is -11.5 kcal/mol.

GTGGTGCGAAAGCATCAC (((.(((....))).))): the Tm in data set [1] is 67 °C. The folding enthalpy in data set [2] was -30.4 kcal/mol.

With GTGGTGGCGAAAGCCCAC (((..(((....)))))), the Tm in data set [1] was 53.5 °C. Further, the folding enthalpy in data set [2] is -14.8 kcal/mol.

As for GTGGTGGGAAACCATCGC (.(.(((....))).).), in data set [1], the Tm was determined as 41.6 °C. Besides, the folding enthalpy in data set [2] is -24.9 kcal/mol.

Regarding GTGGTGGGAAACCGCTAC ((.(.((....)).).)), in data set [1], the Tm amounted to 46.7 °C. In addition, the folding enthalpy in data set [2] was -19.3 kcal/mol.

GTGGTGGGAAACTACCAC (((((.(....).))))): the Tm in data set [1] came out at 52.6 °C. Further, the folding enthalpy in data set [2] is -43.4 kcal/mol.

As to GTGGTTCGAAAGAAGCAC (((.(((....))).))), the Tm in data set [1] worked out at 60.1 °C. For the same sequence, the folding enthalpy in data set [2] was -41.7 kcal/mol.

As to GTGGTTGGAAACAGCCAC ((((.((....)).)))), the Tm in data set [1] came to 52.4 °C. Also, the folding enthalpy in data set [2] was -44.1 kcal/mol.
